Here are results for 19 compounds from ChEMBL document CHEMBL2169846, “Design and synthesis of Pictet-Spengler condensation products that exhibit oncogenic-RAS synthetic lethality and induce non-apoptotic cell death” (Bioorg Med Chem Lett, 2012).

The test system of one assay is BJeH. Put plainly: Cytotoxicity against human BJeH cells expressing wild type RAS at 20 ug/mL after 48 hrs by alamar blue assay. In kind it is functional, cell-based. (Resazurin is reduced to fluorescent resorufin, in cell work by metabolically active cells.)
In assay [1] the test system is RKO. Put plainly: Cytotoxicity against human RKO cells at 20 ug/mL after 48 hrs by alamar blue assay. It counts as functional, cell-based. The procedure, abridged:
(§1)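 Each cell line exposed for 48 h to a 2-fold, 12-point dilution series beginning at 20 µg/mL. Viability by Alamar blue; LC50 derived from the curves.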

Assay [2] addresses E3 ubiquitin-protein ligase Mdm2 (Homo sapiens) (UniProt Q00987). The experiment in a line: Inhibition of wild type Mdm2 at 20 ug/mL after 2 hrs by cell-based luciferase assay.
The next assay deals with MCF7. Put plainly: Cytotoxicity against human MCF7 cells at 20 ug/mL after 48 hrs by alamar blue assay. In kind it is functional, cell-based. A digest of the protocol: as §1
A further assay concerns BJeLR. The experiment in a line: Cytotoxicity against human BJeLR cells expressing RAS G12V mutant at 20 ug/mL after 48 hrs by alamar blue assay. It counts as functional, cell-based.
The subject of assay [3] is HT-1080. Put plainly: Cytotoxicity against human HT1080 cells at 20 ug/mL after 48 hrs by alamar blue assay. In kind it is functional, cell-based. The procedure, abridged: as §1
Another assay concerns HT1299. Put plainly: Cytotoxicity against human HT1299 cells at 20 ug/mL after 48 hrs by alamar blue assay. It counts as functional, cell-based. The procedure, abridged:
as §1

The subject of assay [4] is U2OS. Put plainly: Cytotoxicity against human U2OS cells at 20 ug/mL after 48 hrs by alamar blue assay. In kind it is functional, cell-based.
In assay [5] the test system is E3 ubiquitin-protein ligase Mdm2 (Homo sapiens), Q00987 [C464A]. The experiment in a line: Inhibition of Mdm2 C464A mutant at 20 ug/mL after 2 hrs by cell-based luciferase assay.
Chain of E3 ubiquitin-protein ligase Mdm2 (Homo sapiens), Q00987 [C464A] (Q00987 whole entry C464A): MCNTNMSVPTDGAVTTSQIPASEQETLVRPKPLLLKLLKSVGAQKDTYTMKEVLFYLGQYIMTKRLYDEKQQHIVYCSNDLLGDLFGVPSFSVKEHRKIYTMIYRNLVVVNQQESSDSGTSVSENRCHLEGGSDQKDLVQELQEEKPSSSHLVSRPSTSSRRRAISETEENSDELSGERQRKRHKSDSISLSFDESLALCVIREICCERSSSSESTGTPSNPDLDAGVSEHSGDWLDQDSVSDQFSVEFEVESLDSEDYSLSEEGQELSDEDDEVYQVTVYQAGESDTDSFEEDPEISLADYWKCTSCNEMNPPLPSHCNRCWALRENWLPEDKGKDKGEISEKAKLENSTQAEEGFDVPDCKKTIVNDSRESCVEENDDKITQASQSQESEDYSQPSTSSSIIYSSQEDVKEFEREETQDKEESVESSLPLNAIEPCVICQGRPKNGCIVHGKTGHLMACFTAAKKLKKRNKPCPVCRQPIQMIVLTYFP
Assay [6] can be described thus: Cytotoxicity against human BJeLR cells expressing RAS G12V mutant after 48 hrs by alamar blue assay. It counts as functional, cell-based. The note with it: for CC50: read-out: LC50 (the source's name).
Assay [7] is described as follows: Cytotoxicity against human BJeH cells expressing wild type RAS after 48 hrs by alamar blue assay. To be noted: for CC50: read-out: LC50 (the source's name). It counts as functional, cell-based.
Assay [8] in a line: Cytotoxicity against human HT1299 cells after 48 hrs by alamar blue assay. In kind it is functional. The note with it: HT1299, 48 h, read-out: LC50 (the source's name).
Assay [9] concerns RKO. Put plainly: Cytotoxicity against human RKO cells after 48 hrs by alamar blue assay. It counts as functional. The note with it: read-out: LC50 (the source's name).
For assay [10], the system named is HT-1080. Put plainly: Cytotoxicity against human HT1080 cells after 48 hrs by alamar blue assay. In kind it is functional. The note with it: HT-1080, 48 h, read-out: LC50 (the source's name).
Assay [11] has as its system U2OS. The experiment in a line: Cytotoxicity against human U2OS cells after 48 hrs by alamar blue assay. In kind it is functional. The note with it: read-out: LC50 (the source's name).

pEC50: −log10 of the molar value. Calls of active or inactive are those of the source. No cut-off for these calls is given here.

Chain of E3 ubiquitin-protein ligase Mdm2 (Homo sapiens) (Q00987 whole entry, looked up): as the sequence (Q00987 whole entry C464A) above, with A464C counted along it

As to `CN1C(=O)C(CCC2NCCc3c2[nH]c2ccccc32)C(=O)N(C)C1=O` (centres undefined), the outcome with BJeH, in the assay with RKO [1], in the assay on MCF7, in the assay with BJeLR, in the assay on HT-1080 [3] and in the assay with HT1299 was inactive. The result in the assay on U2OS [4] was inactive. Moreover, the inhibition result in [2] and in [5] was “inactive” each time.

Take `COC(=O)CC1c2[nH]c3ccccc3c2CCN1Cc1ccccc1` (centres undefined): the result in the assay on BJeH, in the assay on RKO [1], in the assay on MCF7, with HT-1080 [3], in the assay with HT1299 and in the assay with U2OS [4] was inactive. The CC50 in [6] was found to be 59.8 µM. The inhibition result in assay [2] and in [5] was “inactive” throughout.

As for `CN1C(=O)C(c2nccc3c2[nH]c2ccccc23)C(=O)N(C)C1=O`, the result with BJeH, with RKO [1], in the assay on MCF7, in the assay on BJeLR, in the assay with HT-1080 [3] and in the assay with HT1299 was inactive. Moreover, in the assay with U2OS [4], the outcome was inactive. The inhibition result in assay [2] and in [5] was “inactive” throughout.

In general, pEC50 refers to the EC50 on a negative log10 scale, so that one unit is a factor of ten. On to `COc1ccc(N(C(=O)CCl)C(C(=O)NCCc2ccccc2)c2cccs2)cc1Cl` (centres undefined), for which the pEC50 in assay [7] was 6.24; in [6], 7.60.

With `CCOC(=O)C1c2[nH]c3ccccc3c2CCN1C(=O)OC` (centres undefined), the result in the assay with BJeH, with RKO [1], in the assay with MCF7, with BJeLR, with HT-1080 [3] and with HT1299 was inactive. The result in the assay with U2OS [4] was inactive. Moreover, the inhibition result in assay [2] and in assay [5] was “inactive” each time.

Turning to `COC(OC)c1nccc2c1[nH]c1ccccc12`, the CC50 in assay [7] worked out at 82.6 µM; in [6], 7.8 µM. The outcome with RKO [1], in the assay on MCF7, in the assay on HT-1080 [3], in the assay with HT1299 and in the assay with U2OS [4] was inactive. In addition, the inhibition result in assay [2] and in assay [5] was “inactive” throughout.

With `CCOC(=O)C1c2c(c3ccccc3n2C(=O)OC(C)(C)C)CCN1C(=O)OC` (centres undefined), the outcome with BJeH, in the assay with RKO [1], with MCF7, in the assay with BJeLR, in the assay on HT-1080 [3] and with HT1299 was inactive. The result with U2OS [4] was inactive. For the same compound, the inhibition entry in [2] and in [5] was “inactive” throughout.

Regarding `O=Cc1nccc2c1[nH]c1ccccc12`, the result in the assay on BJeH, with MCF7 and in the assay on U2OS [4] was inactive. For the same compound, the CC50 in assay [6] turned out to be 32.4 µM; in assay [8] it was 67.5 µM; with RKO [9], 11.1 µM; in the assay on HT-1080 [10], 67.5 µM. The inhibition entry in [2] and in assay [5] was “inactive” in each case.

For `CCOC(=O)C1c2[nH]c3ccccc3c2CCN1Cc1ccccc1` (centres undefined), the result in the assay with BJeH, in the assay with RKO [1], in the assay on MCF7, in the assay with BJeLR, in the assay with HT-1080 [3] and in the assay with HT1299 was inactive. The result in the assay on U2OS [4] was inactive. The inhibition entry in assay [2] and in assay [5] was “inactive” in each case.

With `COC(=O)N1CCc2c(n(C(=O)OC(C)(C)C)c3ccccc23)C1C(OC)OC` (centres undefined), the result with BJeH, in the assay with RKO [1], with MCF7, in the assay with BJeLR, in the assay with HT-1080 [3] and in the assay with HT1299 was inactive. In addition, the CC50 in the assay on U2OS [11] is 48.7 µM. Besides, the inhibition result in [2] and in [5] was “inactive” each time.

`CCCN1C(=O)C(CCC2NCCc3c2[nH]c2ccccc32)C(=O)N(CCC)C1=O` (centres undefined): the result in the assay with BJeH, in the assay on RKO [1], in the assay with MCF7, in the assay with BJeLR, in the assay on HT-1080 [3] and with HT1299 was inactive. Besides, the outcome in the assay on U2OS [4] was inactive. Moreover, the inhibition result in [2] and in assay [5] was “inactive” in each case.

With `CN1C(=O)C(Cc2nccc3c4ccccc4n(C(=O)OC(C)(C)C)c23)C(=O)N(C)C1=O`, the result with BJeH, with RKO [1], with MCF7, in the assay with BJeLR, in the assay with HT-1080 [3] and with HT1299 was inactive. Moreover, the outcome in the assay with U2OS [4] was inactive. The inhibition result in assay [2] and in [5] was “inactive” in each case.

With `CN1C(=O)C(Cc2nccc3c2[nH]c2ccccc23)C(=O)N(C)C1=O`, the result in the assay on BJeH, with RKO [1], with MCF7, in the assay with BJeLR, in the assay with HT-1080 [3] and with HT1299 was inactive. Moreover, the outcome in the assay with U2OS [4] was inactive. For the same compound, the inhibition entry in assay [2] and in [5] was “inactive” throughout.

For the compound `CCOC(=O)C(C)C1NCCc2c1[nH]c1ccccc21` (centres undefined), the CC50 amounted to 73.5 µM in assay [7] and 31.6 µM in [6]. In addition, the outcome in the assay on RKO [1], in the assay with MCF7, with HT-1080 [3], with HT1299 and in the assay with U2OS [4] was inactive. The inhibition entry in [2] and in assay [5] was “inactive” throughout.

For the compound `CCCN1C(=O)C(CC(C)C2NCCc3c2[nH]c2ccccc32)C(=O)N(CCC)C1=O` (centres undefined), the result with BJeH, in the assay on RKO [1], in the assay on MCF7, in the assay on BJeLR, with HT-1080 [3] and in the assay on HT1299 was inactive. The outcome in the assay with U2OS [4] was inactive. The inhibition result in assay [2] and in assay [5] was “inactive” in each case.

On to `CCOC(=O)C1c2c(c3ccccc3n2C)CCN1C(=O)OC(C)(C)C` (centres undefined), for which the result with BJeH, in the assay with RKO [1], in the assay with MCF7, in the assay on BJeLR, in the assay with HT-1080 [3] and in the assay on HT1299 was inactive. The result in the assay on U2OS [4] was inactive. Besides, the inhibition result in assay [2] and in assay [5] was “inactive” in each case.

With `COC(OC)C1NCCc2c1[nH]c1ccccc21` (centres undefined), the outcome in the assay with BJeH, with RKO [1], in the assay with MCF7, with HT-1080 [3], in the assay with HT1299 and in the assay with U2OS [4] was inactive. Further, in [6], the CC50 was determined as 81.3 µM. Also, the inhibition entry in assay [2] and in assay [5] was “inactive” throughout.

For the compound `CC(C)(C)OC(=O)N1CCc2c(n(C(=O)OC(C)(C)C)c3ccccc23)C1CCO` (centres undefined), the result with BJeH, in the assay with MCF7, in the assay with BJeLR, with HT-1080 [3] and with HT1299 was inactive. Further, the CC50 with U2OS [11] and with RKO [9] was 49.7 µM throughout. For the same compound, the inhibition entry in [2] and in [5] was “inactive” each time.

Consider `CC(CC1C(=O)N(C)C(=O)N(C)C1=O)C1NCCc2c1n(C(=O)OC(C)(C)C)c1ccccc21` (centres undefined), for which the outcome in the assay on BJeH, in the assay with RKO [1], with MCF7, in the assay with HT-1080 [3], in the assay on HT1299 and in the assay on U2OS [4] was inactive. The CC50 in assay [6] amounted to 42.7 µM. The inhibition result in [2] and in [5] was “inactive” each time.
